The target in one data set is Cytochrome P450 2C8 (Homo sapiens, UniProt P10632). Description: Inhibition of CYP2C8. The format is ADME. The gist of the method:
(§1)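 Enzyme assays per CYP isoform (1A2, 2C8, 2D6, 3A4), with turnover of an appropriate fluorescent substrate as read-out; IC₅₀ reported.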

The target in data set [1] is Peroxisome proliferator-activated receptor delta (Mus musculus, UniProt P35396). Description: Agonist activity at mouse PPAR delta.
The target of the next data set is Cytochrome P450 2C9 (Homo sapiens, UniProt P11712). As to the kind of experiment: Inhibition of CYP2C9. The format is ADME.
The target of another data set is Estrogen receptor (Mus musculus, UniProt O08537+P19785). As to the kind of experiment: Displacement of [3H]O-estradiol from ER in Swiss mouse uteri. It is filed as protein assay. In general terms: Displacement assays read how much labelled ligand stays bound in the presence of the test substance.
In data set [2] the target is T1, Peroxisome proliferator-activated receptor alpha (Homo sapiens, UniProt Q07869).
T1 sequence (Q07869 whole entry): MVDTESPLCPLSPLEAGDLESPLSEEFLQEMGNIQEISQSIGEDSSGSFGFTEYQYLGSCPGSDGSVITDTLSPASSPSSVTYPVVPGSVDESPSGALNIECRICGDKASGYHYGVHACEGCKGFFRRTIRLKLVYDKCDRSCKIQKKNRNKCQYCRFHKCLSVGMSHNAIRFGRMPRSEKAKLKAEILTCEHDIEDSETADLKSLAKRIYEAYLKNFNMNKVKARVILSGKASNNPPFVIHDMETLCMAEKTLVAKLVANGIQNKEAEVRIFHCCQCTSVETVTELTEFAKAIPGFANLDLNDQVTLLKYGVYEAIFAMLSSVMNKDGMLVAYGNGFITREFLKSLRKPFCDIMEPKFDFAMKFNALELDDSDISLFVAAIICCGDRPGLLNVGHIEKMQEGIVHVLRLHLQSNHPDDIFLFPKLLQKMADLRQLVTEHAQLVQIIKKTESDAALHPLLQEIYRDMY
As to the kind of experiment: (§2) Agonist activity at human PPAR alpha expressed in CV1 cells by GAL4 transactivation assay. It is filed as functional, cell-based, CV-1. The gist of the method: (§3)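 CV-1 cells plated, grown overnight at 37 °C in 5% CO₂, then transfected with GAL4-fused human PPARα ligand binding domain, pFR-LUC and pRL-SV40 reporter DNAs by lipofection. After a further overnight incubation, cells were exposed to compound or vehicle overnight. Activity was read as dual-luciferase reporter signal.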

For data set [3], the target named is T2, Peroxisome proliferator-activated receptor alpha (Homo sapiens) (UniProt Q07869).
T2 sequence (whole entry): T1 sequence (Q07869 whole entry)
The data set is described as §2. It is filed as functional, cell-based. As to conditions: CV-1. The gist of the method:
as §3

The next data set concerns the target Androgen receptor (Homo sapiens, UniProt P10275). Description: Displacement of [3H]dihydrotestosterone from human recombinant androgen receptor expressed in SF9 baculovirus cells.
Data set [4] in a line: Cmax in mouse at 10 mg/kg, po. It is filed as ADME, organism-based. Details: dose 10 mg/kg, route oral. Particulars: in vivo. An outline of the steps: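 Mice dosed orally in 0.5% methylcellulose vehicle; plasma Cmax reported.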
Data set [5] has as its target T3, Peroxisome proliferator-activated receptor delta (Homo sapiens, UniProt Q03181).
T3 sequence (Q03181 whole entry): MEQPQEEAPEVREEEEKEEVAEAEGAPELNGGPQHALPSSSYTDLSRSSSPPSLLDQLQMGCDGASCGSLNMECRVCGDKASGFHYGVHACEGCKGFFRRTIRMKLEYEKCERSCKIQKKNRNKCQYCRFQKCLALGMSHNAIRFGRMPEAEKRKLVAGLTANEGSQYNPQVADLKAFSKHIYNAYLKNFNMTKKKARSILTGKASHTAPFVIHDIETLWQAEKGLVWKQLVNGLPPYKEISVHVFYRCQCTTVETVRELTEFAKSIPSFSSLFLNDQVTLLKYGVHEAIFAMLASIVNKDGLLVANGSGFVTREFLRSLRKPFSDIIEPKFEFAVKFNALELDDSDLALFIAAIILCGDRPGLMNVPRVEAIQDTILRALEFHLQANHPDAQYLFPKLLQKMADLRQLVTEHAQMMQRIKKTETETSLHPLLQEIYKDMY
As to the kind of experiment: Agonist activity at human PPAR delta expressed in CV1 cells by GAL4 transactivation assay.

The nature of data set [6]: Aqueous solubility at pH 6.8. The format is physicochemical.
Data set [7] has as its target T3, Peroxisome proliferator-activated receptor delta. Description: Agonist activity at human PPAR delta by FRET assay. It is filed as functional.
Another data set deals with Glucocorticoid receptor (Homo sapiens, UniProt P04150). Description: Displacement of [H]dexamethaxone from glucocorticoid receptor in HUH cells. It is filed as cell-based.
The target in data set [8] is T4, Peroxisome proliferator-activated receptor alpha (Mus musculus) (UniProt P23204).
T4 sequence (whole entry): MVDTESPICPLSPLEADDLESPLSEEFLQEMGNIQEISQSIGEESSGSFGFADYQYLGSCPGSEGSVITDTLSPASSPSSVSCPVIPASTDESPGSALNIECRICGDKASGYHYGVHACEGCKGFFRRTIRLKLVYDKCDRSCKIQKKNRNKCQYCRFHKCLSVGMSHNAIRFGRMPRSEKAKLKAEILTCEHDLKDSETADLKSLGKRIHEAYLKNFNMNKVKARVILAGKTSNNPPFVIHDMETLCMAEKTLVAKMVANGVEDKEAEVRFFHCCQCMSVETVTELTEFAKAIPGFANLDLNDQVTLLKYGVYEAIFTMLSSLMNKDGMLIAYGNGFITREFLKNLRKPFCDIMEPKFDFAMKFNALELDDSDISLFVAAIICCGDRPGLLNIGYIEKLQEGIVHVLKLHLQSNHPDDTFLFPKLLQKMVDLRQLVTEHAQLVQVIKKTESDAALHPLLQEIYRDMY
As to the kind of experiment: (§4) Agonist activity at mouse PPAR alpha. The format is functional.

For data set [9], the target named is Peroxisome proliferator-activated receptor alpha (Mus musculus, UniProt P23204). The description is as §4. The format is functional.
In the next data set the target is Progesterone receptor (Homo sapiens, UniProt P06401). As to the kind of experiment: Displacement of [3H]progesterone from progesterone receptor in T47D cells. It is filed as cell-based. An outline of the steps:
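Cytosol from T47D cells incubated overnight at 4 °C with ³H-progesterone at 10 nM final, with or without compound. DMSO defined total binding and 1 µM unlabelled progesterone defined nonspecific binding. Bound and free ligand were separated on a spin plate, and the flow-through was counted by scintillation.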

In data set [10] the target is T5, Peroxisome proliferator-activated receptor gamma (Mus musculus, UniProt P37238).
T5 sequence (P37238 whole entry): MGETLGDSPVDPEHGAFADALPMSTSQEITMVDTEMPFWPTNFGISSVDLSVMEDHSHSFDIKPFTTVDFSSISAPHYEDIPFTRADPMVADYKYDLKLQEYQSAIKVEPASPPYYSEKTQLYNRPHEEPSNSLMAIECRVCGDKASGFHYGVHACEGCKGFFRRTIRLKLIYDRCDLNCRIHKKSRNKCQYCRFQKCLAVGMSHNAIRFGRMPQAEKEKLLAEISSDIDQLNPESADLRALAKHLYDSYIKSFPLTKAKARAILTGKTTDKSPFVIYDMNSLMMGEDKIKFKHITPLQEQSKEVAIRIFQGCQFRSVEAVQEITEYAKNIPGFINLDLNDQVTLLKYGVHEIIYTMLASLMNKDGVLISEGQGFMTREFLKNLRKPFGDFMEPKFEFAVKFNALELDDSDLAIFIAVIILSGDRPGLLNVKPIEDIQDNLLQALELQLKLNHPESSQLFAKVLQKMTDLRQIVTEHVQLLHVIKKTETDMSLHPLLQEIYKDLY
As to the kind of experiment: Agonist activity at PPAR gamma in mouse 3T3L1 cells assessed as increase in insulin receptor by IRBA. The format is functional, cell-based, 3T3-L1.

A further data set concerns the target Cytochrome P450 2D6 (Homo sapiens, UniProt P10635). As to the kind of experiment: Inhibition of CYP2D6. It is filed as ADME. An outline of the steps:
as §1

The target of data set [11] is PPAR gamma (Homo sapiens). Description: Agonist activity at human PPAR gamma expressed in human preadipocytes assessed as increase in insulin receptor by IRBA.
For another data set, the target named is Cytochrome P450 1A2 (Homo sapiens, UniProt P05177). Description: Inhibition of CYP1A2. The format is ADME. An outline of the steps: as §1
Data set [12] addresses T1, Peroxisome proliferator-activated receptor alpha. Description: Agonist activity at human PPAR alpha by FRET assay. The format is functional. An outline of the steps:
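Human PPARα ligand binding domain (GST-tagged) association with biotin-labeled co-activator CBP; Eu-labeled anti-GST antibody and streptavidin-APC; incubated 2 h at rt in buffer with or without compound; fluorescence read at 615 or 655 nm emission, 340 nm excitation.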

Another data set deals with Cytochrome P450 3A4 (Homo sapiens, UniProt P08684). As to the kind of experiment: Inhibition of CYP3A4. It is filed as ADME. The gist of the method: as §1
The nature of data set [13]: Aqueous solubility of the compound. The format is physicochemical.

The results in this text go back to ChEMBL document CHEMBL1142242, “Indanylacetic acid derivatives carrying 4-thiazolyl-phenoxy tail groups, a new class of potent PPAR alpha/gamma/delta pan agonists: synthesis, structure-activity relationship, and in vivo efficacy” (J Med Chem, 2007).

Cytochrome P450 1A2, sequence (P05177 whole entry): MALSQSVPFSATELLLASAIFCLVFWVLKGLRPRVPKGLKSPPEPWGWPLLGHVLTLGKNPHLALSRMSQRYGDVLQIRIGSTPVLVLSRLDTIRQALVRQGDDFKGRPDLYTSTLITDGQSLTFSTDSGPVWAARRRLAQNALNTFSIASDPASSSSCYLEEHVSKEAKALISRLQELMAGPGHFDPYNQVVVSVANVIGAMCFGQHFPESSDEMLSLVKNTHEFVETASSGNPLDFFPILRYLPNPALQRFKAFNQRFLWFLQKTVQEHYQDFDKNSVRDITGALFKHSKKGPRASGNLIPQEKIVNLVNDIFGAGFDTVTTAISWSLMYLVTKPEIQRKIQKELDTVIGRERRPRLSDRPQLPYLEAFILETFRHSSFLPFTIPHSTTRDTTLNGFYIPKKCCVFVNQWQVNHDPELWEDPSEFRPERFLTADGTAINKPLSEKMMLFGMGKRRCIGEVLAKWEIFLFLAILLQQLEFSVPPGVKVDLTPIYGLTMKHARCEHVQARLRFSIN
Progesterone receptor, sequence (P06401 whole entry): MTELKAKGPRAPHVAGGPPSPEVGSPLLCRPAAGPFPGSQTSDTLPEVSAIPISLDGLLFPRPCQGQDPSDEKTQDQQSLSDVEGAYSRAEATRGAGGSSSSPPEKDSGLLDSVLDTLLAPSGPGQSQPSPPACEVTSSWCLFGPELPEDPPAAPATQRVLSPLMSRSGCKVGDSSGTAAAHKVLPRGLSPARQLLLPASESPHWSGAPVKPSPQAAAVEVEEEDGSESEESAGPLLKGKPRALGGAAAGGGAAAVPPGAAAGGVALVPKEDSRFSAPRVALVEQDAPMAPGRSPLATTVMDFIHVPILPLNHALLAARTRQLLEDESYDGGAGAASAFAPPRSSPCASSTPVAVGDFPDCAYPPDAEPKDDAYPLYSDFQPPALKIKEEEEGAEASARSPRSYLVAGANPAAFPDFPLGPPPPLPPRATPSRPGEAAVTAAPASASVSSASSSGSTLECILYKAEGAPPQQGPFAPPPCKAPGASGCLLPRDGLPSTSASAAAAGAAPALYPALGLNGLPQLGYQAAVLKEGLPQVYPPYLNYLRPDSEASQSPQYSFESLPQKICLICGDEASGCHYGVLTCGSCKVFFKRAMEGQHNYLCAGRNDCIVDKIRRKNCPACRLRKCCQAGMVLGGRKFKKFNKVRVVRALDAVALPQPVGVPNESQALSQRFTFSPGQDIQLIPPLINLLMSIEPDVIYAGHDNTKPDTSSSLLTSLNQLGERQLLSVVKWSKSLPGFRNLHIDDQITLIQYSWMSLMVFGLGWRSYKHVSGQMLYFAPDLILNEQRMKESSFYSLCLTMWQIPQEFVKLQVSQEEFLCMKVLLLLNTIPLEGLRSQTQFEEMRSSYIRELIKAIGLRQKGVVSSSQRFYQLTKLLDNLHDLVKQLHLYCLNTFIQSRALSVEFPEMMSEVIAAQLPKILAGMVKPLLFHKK
Glucocorticoid receptor, sequence (P04150 whole entry): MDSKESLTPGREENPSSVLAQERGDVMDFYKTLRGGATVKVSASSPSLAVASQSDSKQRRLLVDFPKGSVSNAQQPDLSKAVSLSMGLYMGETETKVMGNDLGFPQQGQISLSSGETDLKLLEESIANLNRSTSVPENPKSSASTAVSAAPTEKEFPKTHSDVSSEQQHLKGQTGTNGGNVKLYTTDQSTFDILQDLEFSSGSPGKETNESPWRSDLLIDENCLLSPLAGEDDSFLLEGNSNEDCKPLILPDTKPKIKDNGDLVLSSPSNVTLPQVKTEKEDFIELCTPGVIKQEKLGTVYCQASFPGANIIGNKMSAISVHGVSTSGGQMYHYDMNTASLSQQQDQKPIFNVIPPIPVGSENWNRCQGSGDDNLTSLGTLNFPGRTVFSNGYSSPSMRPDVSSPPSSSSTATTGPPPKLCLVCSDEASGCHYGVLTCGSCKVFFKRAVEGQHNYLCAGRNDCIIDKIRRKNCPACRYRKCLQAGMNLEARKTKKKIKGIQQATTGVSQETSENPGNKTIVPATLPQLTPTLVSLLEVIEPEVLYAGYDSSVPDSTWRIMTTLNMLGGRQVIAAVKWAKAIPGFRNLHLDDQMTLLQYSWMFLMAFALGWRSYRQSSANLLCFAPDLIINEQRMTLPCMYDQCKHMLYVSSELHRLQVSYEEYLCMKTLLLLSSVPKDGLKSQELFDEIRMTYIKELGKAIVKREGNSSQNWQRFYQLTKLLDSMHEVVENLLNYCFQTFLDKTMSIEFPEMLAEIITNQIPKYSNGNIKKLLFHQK
Cytochrome P450 3A4, sequence (P08684 whole entry): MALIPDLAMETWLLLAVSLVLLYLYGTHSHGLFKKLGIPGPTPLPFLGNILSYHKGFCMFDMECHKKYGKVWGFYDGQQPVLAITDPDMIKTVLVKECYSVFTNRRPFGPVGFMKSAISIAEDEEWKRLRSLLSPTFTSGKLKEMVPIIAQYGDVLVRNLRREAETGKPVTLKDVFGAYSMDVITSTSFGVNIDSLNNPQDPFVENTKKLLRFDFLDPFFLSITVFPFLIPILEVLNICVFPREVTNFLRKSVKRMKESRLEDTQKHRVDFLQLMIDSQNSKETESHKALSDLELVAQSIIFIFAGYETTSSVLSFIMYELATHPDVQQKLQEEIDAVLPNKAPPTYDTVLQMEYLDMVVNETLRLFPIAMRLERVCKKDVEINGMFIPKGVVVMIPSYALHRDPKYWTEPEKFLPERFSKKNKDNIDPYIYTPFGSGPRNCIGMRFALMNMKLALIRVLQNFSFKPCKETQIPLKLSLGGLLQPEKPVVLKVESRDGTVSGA
Androgen receptor, sequence (P10275 whole entry): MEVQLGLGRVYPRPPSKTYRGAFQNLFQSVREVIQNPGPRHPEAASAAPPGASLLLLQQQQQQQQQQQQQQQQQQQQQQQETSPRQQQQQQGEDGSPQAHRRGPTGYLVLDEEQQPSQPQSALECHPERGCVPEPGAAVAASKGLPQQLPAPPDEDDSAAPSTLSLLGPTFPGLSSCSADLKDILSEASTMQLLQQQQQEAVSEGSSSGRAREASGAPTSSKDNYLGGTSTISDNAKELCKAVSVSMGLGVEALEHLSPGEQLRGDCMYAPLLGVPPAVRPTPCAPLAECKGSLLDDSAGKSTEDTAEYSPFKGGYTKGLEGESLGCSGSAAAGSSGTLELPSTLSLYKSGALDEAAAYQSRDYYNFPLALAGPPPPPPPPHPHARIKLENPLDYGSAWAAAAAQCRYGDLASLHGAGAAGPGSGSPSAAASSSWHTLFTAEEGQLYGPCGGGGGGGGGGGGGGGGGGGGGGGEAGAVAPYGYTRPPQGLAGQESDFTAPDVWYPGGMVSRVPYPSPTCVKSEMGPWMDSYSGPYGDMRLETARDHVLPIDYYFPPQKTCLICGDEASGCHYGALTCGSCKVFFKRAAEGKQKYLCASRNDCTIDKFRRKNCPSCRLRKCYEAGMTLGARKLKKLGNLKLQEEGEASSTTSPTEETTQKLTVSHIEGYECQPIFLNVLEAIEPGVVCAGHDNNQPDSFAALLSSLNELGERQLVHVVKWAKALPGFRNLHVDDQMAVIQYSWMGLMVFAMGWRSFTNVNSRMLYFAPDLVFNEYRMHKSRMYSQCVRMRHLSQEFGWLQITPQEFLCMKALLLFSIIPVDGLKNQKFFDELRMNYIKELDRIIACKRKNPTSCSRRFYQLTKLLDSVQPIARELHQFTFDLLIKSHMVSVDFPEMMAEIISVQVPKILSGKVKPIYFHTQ
Cytochrome P450 2C8, sequence (P10632 whole entry, canonical isoform): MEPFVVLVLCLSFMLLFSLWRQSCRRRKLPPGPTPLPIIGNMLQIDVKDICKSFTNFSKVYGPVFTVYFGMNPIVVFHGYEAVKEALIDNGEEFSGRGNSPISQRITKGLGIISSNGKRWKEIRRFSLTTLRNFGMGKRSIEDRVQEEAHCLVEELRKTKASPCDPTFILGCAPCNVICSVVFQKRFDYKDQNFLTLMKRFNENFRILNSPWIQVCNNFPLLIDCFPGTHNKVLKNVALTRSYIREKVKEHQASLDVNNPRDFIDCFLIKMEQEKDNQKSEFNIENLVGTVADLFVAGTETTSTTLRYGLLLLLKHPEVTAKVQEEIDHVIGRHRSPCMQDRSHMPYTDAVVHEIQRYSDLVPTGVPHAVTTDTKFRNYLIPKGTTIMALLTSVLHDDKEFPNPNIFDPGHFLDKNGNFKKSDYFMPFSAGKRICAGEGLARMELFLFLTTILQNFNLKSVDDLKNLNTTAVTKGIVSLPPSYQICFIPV
Peroxisome proliferator-activated receptor delta (Mus musculus, UniProt P35396), sequence (P35396 whole entry): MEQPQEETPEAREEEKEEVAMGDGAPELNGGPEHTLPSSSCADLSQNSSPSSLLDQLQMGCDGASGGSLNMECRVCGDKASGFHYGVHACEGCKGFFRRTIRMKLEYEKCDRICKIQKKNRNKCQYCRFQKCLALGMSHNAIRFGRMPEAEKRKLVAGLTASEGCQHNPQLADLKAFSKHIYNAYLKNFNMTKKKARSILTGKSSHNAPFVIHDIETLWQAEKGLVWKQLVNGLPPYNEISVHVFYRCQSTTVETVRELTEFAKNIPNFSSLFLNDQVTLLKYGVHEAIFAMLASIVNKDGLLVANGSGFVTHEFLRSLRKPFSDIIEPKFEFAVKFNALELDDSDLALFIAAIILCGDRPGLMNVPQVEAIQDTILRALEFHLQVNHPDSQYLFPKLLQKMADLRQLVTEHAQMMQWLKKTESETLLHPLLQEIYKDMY

For `CCCc1cc(-c2nc3c(s2)CCCC3)ccc1OCCCOc1ccc2c(c1)CC[C@H]2CC(=O)O`, the IC50 at Cytochrome P450 2C8, against Cytochrome P450 2C9, at Cytochrome P450 2D6, on Cytochrome P450 1A2 and against Cytochrome P450 3A4 was over 10 µM each time. Besides, the EC50 (as a rule, the concentration at which the effect is half-maximal) is 0.0086 µM in data set [1]; over 10 µM on Estrogen receptor; 0.005 µM in data set [2]; over 10 µM on Androgen receptor; 0.0026 µM in data set [5]; 0.0019 µM in data set [7]. For the same molecule, the EC50 is over 10 µM on Glucocorticoid receptor; 7.7 µM in data set [9]; over 10 µM on Progesterone receptor; 0.012 µM in data set [10]; 0.081 µM in [11]; 0.043 µM in data set [12]. The Activity in data set [3] worked out at 100%; in [8] it was 79%. For the same molecule, in [4], the Cmax (usually the maximum level reached in the sampled fluid or tissue) was determined as 5.1 µM. Besides, in [6], the solubility – broadly, how much of the substance goes into solution per volume – is under 5 µM.
Take `CCCc1c(OCCCOc2ccc3c(c2)CC[C@H]3CC(=O)O)ccc2c(C(F)(F)F)noc12`: the EC50 in data set [7] worked out at 0.006 µM; in data set [10], 0.042 µM; in data set [12], 0.192 µM. For the same molecule, in data set [13], the solubility is under 1 µM.
